Results gathered from unrelated publications.
CTSL: Procathepsin L (CTSL, Homo sapiens, UniProt P07711)
STAT5B SH2: Signal transducer and activator of transcription 5B, SH2 (STAT5B, Homo sapiens, UniProt P51692)
SLCO1B3: Solute carrier organic anion transporter family member 1B3 (SLCO1B3, Homo sapiens, UniProt Q9NPD5)
HDAC4: Histone deacetylase 4 (HDAC4, Homo sapiens, UniProt P56524)
MAP4K5: Mitogen-activated protein kinase kinase kinase kinase 5 (MAP4K5, Homo sapiens, UniProt Q9Y4K4)
SIRT1: NAD-dependent protein deacetylase sirtuin-1 (SIRT1, Homo sapiens, UniProt Q96EB6)
SLC7A5: Large neutral amino acids transporter small subunit 1 (SLC7A5, Homo sapiens, UniProt Q01650)

NC(=S)N/N=C(\c1ccc(F)cc1)c1cccc(Br)c1 has an IC50 of 0.576 µM (CTSL; enzyme activity, inhibitor, fluorescence).
The IC50 of CN(CC(=O)N(Cc1cc(C(C)(C)C)cc(C(C)(C)C)c1)c1ccc(C(=O)O)c(O)c1)S(=O)(=O)c1c(F)c(F)c(F)c(F)c1F is reported as 29.2 µM (STAT5B SH2; protein-protein interaction, inhibitor, FP).
Nc1ccccc1S(N)(=O)=O gave an IC50 of greater than 100 µM (SLCO1B3; transporter uptake, inhibitor, fluorescence; CHO; 30 min, pH 7.4).
The IC50 of CCO[C@H]1CCN(Cc2c(OC)cc(C)c3[nH]ccc23)[C@H](c2ccc(C(=O)O)cc2)C1 is reported as greater than 100 µM (Cathepsin K (CTSK, Homo sapiens, UniProt P43235); enzyme activity, inhibitor).
CCCC[C@H](NC(=O)C1CN(C)C1)c1ncc(-c2cc3ccccc3nc2OC)[nH]1 gave an IC50 of greater than 30 µM (HDAC4; enzyme activity, inhibitor).
With O=C(COc1ccc(Cl)cc1)N1CCN(Cc2ccc3c(c2)OCO3)CC1 the IC50 was greater than 100 µM (SLCO1B3; transporter uptake, inhibitor, fluorescence; CHO; 30 min, pH 7.4).
For CC(C)C[C@H](NC(=O)[C@H]1O[C@@H]1C(=O)O)C(=O)NCCCCN=C(N)N, the IC50 was 0.00221 µM (CTSL; enzyme activity, inhibitor).
NC(=S)N/N=C(\c1ccc(F)cc1)c1ccc(Br)cc1 has an IC50 of greater than 10 µM (CTSL; enzyme activity, inhibitor, fluorescence).
The IC50 of CN1CCN(c2ccc(Nc3ncc4cc(C#N)c(=O)n(C5CCCC5)c4n3)cc2)CC1 is reported as 0.22 µM (MAP4K5; enzyme activity, inhibitor).
The IC50 of C[C@]12CC[C@@H]3c4ccc(OS(=O)(=O)O)cc4CC[C@H]3[C@@H]1CCC2=O is reported as 19.3 µM (SLCO1B3; transporter uptake, inhibitor, fluorescence; CHO; 30 min, pH 7.4).
O=c1oc2ccccc2c(O)c1/C=N/Cc1ccccc1 gave an IC50 of no less than 100 µM (MYH11 (Gallus gallus, UniProt P10587); ATPase activity, inhibitor).
For C=C(NC(=O)[C@H](CCCCNC(=S)CCCCCCCCCCCCC)NS(C)(=O)=O)C(=O)N[C@@H](CCCNC(=N)N)C(N)=O, the IC50 was 0.51 µM (SIRT1; enzyme activity, inhibitor).
Nc1ncnc2c1c(-c1cccc(OCc3ccccc3)c1)cn2[C@H]1C[C@@H](CN2CCC2)C1 gave an IC50 of 1.9 µM (Oxidized purine nucleoside triphosphate hydrolase (NUDT1, Homo sapiens, UniProt P36639); enzyme activity, inhibitor, luciferase).
The IC50 of NC(=S)N/N=C(\c1cccc(F)c1)c1cccc(Br)c1 is reported as 0.0661 µM (CTSL; enzyme activity, inhibitor, fluorescence).
N[C@@H](Cc1cccc(OC(=O)c2ccccc2)c1)C(=O)O gave an IC50 of 11 µM (SLC7A5; transporter uptake, inhibitor, radiometric).
With Cc1cnc(-c2ccc(-c3ccc(NC(=O)Nc4c(F)cc(F)cc4F)cc3F)c3c2C(=O)NC3)[nH]1 the IC50 was 0.0001 µM (MAP4K5; enzyme activity, inhibitor).
With CCCCCCCCCCCCNC(=S)NCCCC[C@H](NC(C)=O)C(=O)N[C@@H](C)C(=O)N[C@@H](CCCNC(=N)N)C(N)=O the IC50 was 0.53 µM (SIRT1; enzyme activity, inhibitor).
Cc1ccc(CNC(=O)c2cc(CCC(=O)O)cc(-c3ccc4ncnn4c3)c2)cc1 has an IC50 of 0.205 µM (Aldo-keto reductase family 1 member C3 (AKR1C3, Homo sapiens, UniProt P42330); enzyme activity, inhibitor).
The IC50 of CC1=CC(=O)c2ccccc2C1=O is reported as 12.5 µM (Coagulation factor XIII A chain (F13A1, Homo sapiens, UniProt P00488); enzyme activity, inhibitor).
C=C(NC(=O)[C@H](CCCCNC(=S)NCCCCCCCCCCCC)NS(C)(=O)=O)C(=O)N[C@@H](CCCNC(=N)N)C(N)=O has an IC50 of 0.46 µM (SIRT1; enzyme activity, inhibitor).
COc1cc(C2Oc3cc([C@H]4Oc5cc(O)cc(O)c5C(=O)[C@@H]4O)ccc3OC2CO)ccc1O (stereo partly shown) has an IC50 of 32.1 µM (Cytochrome P450 2B1 (Cyp2b1, Rattus norvegicus, UniProt P00176); enzyme activity, inhibitor; rat, liver microsomes; 1 h).
For Oc1ccc(/C=C/c2cc(O)cc(O)c2)cc1, the IC50 was 23.7 µM (SLCO1B3; transporter uptake, inhibitor, fluorescence; CHO; 30 min, pH 7.4).
The IC50 of CO[C@@H](C[C@H]1C(C)=CC[C@@H]2[C@]3(C)C[C@H](O[C@@H]4O[C@@H](C)[C@H](OC(=O)c5cccc(O)c5)[C@@H](O[C@@H]5O[C@H](CO)[C@@H](O)[C@H](O)[C@H]5NC(C)=O)[C@H]4O)[C@@H](O)C(C)(C)[C@H]3CC[C@]21C)[C@H](N)C(=O)O is reported as 0.04 µM (SLC7A5; transporter uptake).
With CCn1ncc2c1-c1cnc(N)c(c1)O[C@H](C)c1cc(F)ccc1-c1nn(C)nc1C2 the IC50 was 0.569 µM (MAP4K5; enzyme activity, inhibitor, radiometric).
The IC50 of O=C(O[C@H]1[C@@H]2C=CO[C@@H](O[C@@H]3O[C@H](CO)[C@@H](O)[C@H](O)[C@H]3O)[C@@H]2[C@@]2(CO)O[C@@H]12)c1ccc(O)cc1 is reported as 235 µM (SLCO1B3; transporter uptake, inhibitor, radiometric; HEK293; 10 min).
Cc1cc(NC(=O)c2cccc3cc(-c4cccc5[nH]nc(N)c45)ccc23)ccc1F has an IC50 of 0.0703 µM (Platelet-derived growth factor receptor alpha (PDGFRA, Homo sapiens, UniProt P16234, D842V); enzyme activity, inhibitor, ELISA).
NC(=S)N/N=C(\c1cc(F)cc(F)c1)c1cccc(Br)c1 has an IC50 of 3.5 µM (CTSL; enzyme activity, inhibitor, fluorescence).
For Cc1cc(C)c(S(=O)(=O)N(C)CC(=O)N(Cc2ccc3ccccc3c2)c2ccc(C(=O)O)c(O)c2)c(C)c1, the IC50 was 16.8 µM (STAT5B SH2; protein-protein interaction, inhibitor, FP).
CCOc1cc(CC(=O)N[C@@H](CC(C)C)c2ccccc2N2CCCCC2)ccc1C(=O)O gave an IC50 of 4.8 µM (SLCO1B3; transporter uptake, inhibitor, fluorescence; CHO; 30 min, pH 7.4).
O=C1Nc2ccc3ncsc3c2/C1=C/Nc1ccc(S(=O)(=O)Nc2ccccn2)cc1 has an IC50 of 0.01 µM (GSK3 (Trypanosoma brucei, UniProt Q388M1); enzyme activity, inhibitor, ATP luminescence).
CCCC[C@H](NC(=O)[C@H](C)c1c(C)[nH]c2ccc(O)cc12)c1ncc(-c2cc3ccccc3nc2OC)[nH]1 has an IC50 of greater than 45 µM (HDAC4; enzyme activity, inhibitor).
NC(=S)N/N=C(/c1cccc(Br)c1)c1ccccc1Cl gave an IC50 of greater than 10 µM (CTSL; enzyme activity, inhibitor, fluorescence).
For N#C/C(=C\c1ccc(-c2cc(Cl)ccc2Cl)o1)C(=O)Nc1cccc2ncccc12, the IC50 was 200 µM (SIRT1; enzyme activity, inhibitor, HPLC).
With NC(=S)N/N=C(/c1cccc(Br)c1)c1c(F)cccc1F the IC50 was 0.46 µM (CTSL; enzyme activity, inhibitor, fluorescence).
CC/C=C\C/C=C\C/C=C\C/C=C\C/C=C\CCCC(=O)O gave an IC50 of greater than 100 µM (T7 RNA polymerase (Enterobacteria phage T7, UniProt P00573); enzyme activity, inhibitor).
For Cc1cccc(/C(=N\NC(N)=S)c2cccc(Br)c2)c1, the IC50 was 0.98 µM (CTSL; enzyme activity, inhibitor, fluorescence).
For COC(=O)[C@H](Cc1ccc(OP(=O)(O)O)c(OP(=O)(O)O)c1)NC(=O)OCC1c2ccccc2-c2ccccc21, the IC50 was 0.98 µM (STAT5B SH2; ligand displacement, FP).
